Test results taken from ChEMBL document CHEMBL1145385, “Functional differences in epigenetic modulators-superiority of mercaptoacetamide-based histone deacetylase inhibitors relative to hydroxamates in cortical neuron neuroprotection studies” (J Med Chem, 2007).
The source made the active and inactive calls. The rule behind the calls is not given here.

How the values were obtained:
Histone deacetylase 1 = Histone deacetylase 1 (Homo sapiens, UniProt Q13547); experiment: Inhibition of His-tagged HDAC1 expressed in Sf9 cells by fluorescence-based assay
Chain of Histone deacetylase 1 (Q13547 whole entry): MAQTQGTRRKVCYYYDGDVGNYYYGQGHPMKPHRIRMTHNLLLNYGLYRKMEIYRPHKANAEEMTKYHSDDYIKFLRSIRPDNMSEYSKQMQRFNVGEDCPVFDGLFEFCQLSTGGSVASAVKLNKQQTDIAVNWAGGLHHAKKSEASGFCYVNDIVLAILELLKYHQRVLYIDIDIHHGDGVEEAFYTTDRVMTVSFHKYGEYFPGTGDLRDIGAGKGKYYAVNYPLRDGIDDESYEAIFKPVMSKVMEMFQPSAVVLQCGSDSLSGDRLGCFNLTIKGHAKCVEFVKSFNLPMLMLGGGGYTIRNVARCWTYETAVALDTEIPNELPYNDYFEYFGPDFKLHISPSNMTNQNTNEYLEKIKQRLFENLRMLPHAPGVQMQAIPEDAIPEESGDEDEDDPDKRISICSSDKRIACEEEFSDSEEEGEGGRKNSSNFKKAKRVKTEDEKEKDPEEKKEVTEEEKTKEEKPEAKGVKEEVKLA

[1] = target: T1, Polyamine deacetylase HDAC10 (Homo sapiens, UniProt Q969S8); experiment: Inhibition of His-tagged HDAC10 expressed in Sf9 cells by fluorescence-based assay
T1 sequence (Q969S8 whole entry): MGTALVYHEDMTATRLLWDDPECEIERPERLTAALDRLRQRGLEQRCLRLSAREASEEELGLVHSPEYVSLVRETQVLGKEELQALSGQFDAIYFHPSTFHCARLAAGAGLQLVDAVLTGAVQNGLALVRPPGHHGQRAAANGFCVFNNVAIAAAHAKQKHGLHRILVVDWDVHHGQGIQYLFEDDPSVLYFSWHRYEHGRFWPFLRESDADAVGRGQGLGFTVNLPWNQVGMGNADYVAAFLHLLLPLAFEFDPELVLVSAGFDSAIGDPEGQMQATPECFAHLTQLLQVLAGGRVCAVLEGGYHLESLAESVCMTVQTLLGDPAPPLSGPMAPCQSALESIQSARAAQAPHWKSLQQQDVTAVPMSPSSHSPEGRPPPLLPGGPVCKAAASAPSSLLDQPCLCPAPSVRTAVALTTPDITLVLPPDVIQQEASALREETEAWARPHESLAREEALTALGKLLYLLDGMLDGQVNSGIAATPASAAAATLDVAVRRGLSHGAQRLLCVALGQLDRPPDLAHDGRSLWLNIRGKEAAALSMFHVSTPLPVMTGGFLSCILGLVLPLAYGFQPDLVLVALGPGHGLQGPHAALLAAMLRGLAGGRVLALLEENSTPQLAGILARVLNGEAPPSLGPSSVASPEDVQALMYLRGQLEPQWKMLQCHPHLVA

Histone deacetylase 2 = Histone deacetylase 2 (Homo sapiens, UniProt Q92769); experiment: Inhibition of His-tagged HDAC2 expressed in Sf9 cells by fluorescence-based assay
Chain of Histone deacetylase 2 (Q92769 whole entry): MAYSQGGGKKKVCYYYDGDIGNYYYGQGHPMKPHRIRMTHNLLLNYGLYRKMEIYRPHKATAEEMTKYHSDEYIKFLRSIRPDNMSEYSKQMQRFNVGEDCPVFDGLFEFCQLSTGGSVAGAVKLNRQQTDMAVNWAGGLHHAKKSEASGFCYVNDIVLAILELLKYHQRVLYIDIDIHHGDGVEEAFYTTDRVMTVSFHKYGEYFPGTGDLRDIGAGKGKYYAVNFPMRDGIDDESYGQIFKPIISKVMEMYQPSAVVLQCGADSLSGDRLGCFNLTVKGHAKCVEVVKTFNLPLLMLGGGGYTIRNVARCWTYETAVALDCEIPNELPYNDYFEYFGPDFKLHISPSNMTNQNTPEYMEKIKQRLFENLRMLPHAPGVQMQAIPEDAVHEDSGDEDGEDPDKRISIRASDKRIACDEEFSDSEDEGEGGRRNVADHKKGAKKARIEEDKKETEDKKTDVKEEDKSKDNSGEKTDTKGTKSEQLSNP

Histone deacetylase 8 = target: T2, Histone deacetylase 8 (Homo sapiens, UniProt Q9BY41); experiment: Inhibition of His-tagged HDAC8 expressed in Sf9 cells by fluorescence-based assay
T2 sequence (Q9BY41 whole entry): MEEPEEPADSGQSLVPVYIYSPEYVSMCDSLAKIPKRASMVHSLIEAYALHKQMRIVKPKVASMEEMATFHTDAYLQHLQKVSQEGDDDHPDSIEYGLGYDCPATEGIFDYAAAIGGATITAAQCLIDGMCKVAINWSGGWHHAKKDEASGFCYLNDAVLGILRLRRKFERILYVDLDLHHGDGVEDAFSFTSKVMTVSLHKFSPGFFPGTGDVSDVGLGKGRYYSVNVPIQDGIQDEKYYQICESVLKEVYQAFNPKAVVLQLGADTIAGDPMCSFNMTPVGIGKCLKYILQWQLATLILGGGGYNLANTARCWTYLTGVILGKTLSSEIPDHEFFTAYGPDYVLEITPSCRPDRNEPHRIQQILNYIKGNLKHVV

[2] = target: T3, Protein deacetylase HDAC6 (Homo sapiens, UniProt Q9UBN7); experiment: Inhibition of His-tagged HDAC6 expressed in Sf9 cells by fluorescence-based assay
T3 sequence (Q9UBN7 whole entry): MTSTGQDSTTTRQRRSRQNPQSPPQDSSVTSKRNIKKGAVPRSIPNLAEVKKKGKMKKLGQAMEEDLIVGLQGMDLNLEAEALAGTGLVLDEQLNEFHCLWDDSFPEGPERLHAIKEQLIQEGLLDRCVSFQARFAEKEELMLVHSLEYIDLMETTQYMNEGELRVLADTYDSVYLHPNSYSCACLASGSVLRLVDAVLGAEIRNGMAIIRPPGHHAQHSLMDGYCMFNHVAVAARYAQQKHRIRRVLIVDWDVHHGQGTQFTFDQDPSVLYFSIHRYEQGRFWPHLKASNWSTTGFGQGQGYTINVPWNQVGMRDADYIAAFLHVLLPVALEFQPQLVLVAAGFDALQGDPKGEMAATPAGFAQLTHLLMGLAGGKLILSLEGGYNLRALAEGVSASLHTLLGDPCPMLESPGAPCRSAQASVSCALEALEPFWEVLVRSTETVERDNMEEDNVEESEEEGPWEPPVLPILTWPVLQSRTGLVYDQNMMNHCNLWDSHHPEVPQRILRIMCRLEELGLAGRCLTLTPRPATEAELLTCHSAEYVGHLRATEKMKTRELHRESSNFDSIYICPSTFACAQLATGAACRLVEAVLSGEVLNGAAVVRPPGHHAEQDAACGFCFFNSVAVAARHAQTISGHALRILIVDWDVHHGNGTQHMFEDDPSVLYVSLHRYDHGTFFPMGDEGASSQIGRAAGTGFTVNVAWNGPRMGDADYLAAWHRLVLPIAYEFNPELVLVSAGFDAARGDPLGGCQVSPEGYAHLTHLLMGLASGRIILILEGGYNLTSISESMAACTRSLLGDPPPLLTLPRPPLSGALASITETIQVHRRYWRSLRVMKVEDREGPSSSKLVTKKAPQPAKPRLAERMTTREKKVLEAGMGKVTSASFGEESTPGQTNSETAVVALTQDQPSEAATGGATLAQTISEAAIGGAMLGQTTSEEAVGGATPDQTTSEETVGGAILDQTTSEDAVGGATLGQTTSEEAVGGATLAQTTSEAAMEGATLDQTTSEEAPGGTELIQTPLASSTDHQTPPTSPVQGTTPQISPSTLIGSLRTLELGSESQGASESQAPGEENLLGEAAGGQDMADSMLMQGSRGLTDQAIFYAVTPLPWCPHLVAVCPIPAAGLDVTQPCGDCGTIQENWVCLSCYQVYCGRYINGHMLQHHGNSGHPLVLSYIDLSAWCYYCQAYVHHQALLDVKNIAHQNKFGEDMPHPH

neuronal [3] = experiment: Protection against HCA-induced oxidative stress Sprague-Dawley rat neuronal cells at 10 uM; type: functional, cell-based
Summary of the method: (§1)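 Cortical neurons from E17 Sprague-Dawley rat fetuses, used 24 h after plating, in MEM with 5.5 g/L glucose, 10% fetal calf serum, 2 mM L-glutamine, 100 µM cystine; 5 mM HCA (pH 7.5) added together with compound (10 µM unless stated); viability after 48 h by MTT and calcein-AM/ethidium homodimer-1 staining; mean ± SE of four replicates.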

Primary neuron = experiment: Increase in histone H4 acetylation in Sprague-Dawley rat neurons at 50 uM after 8 hrs; type: functional
Summary of the method: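 Rat primary cortical neurons (fetal Sprague-Dawley, E17) treated 8 h; histones acid-extracted (0.4 N H2SO4) from nuclei, TCA-precipitated, run on 15% SDS gel; immunoblot with acetyl-H4 (1:1000) and total H4 (1:4000) antibodies, 3 h RT, HRP secondary 2 h, enhanced chemiluminescence detection.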

neuronal [4] = experiment: Protection against HCA-induced oxidative stress in Sprague-Dawley rat neuronal cells by MTT assay; type: functional, cell-based; summary of the method: as §1
[5] = Toxicity against Sprague-Dawley rat neuronal cells at 50 uM; type: cell-based

| IC50 (Histone deacetylase 1) [nM] | IC50 [1] [nM] | IC50 (Histone deacetylase 2) [nM] | IC50 (Histone deacetylase 8) [nM] | IC50 [2] [nM] | Compound | Activity (neuronal [3]) | Activity (Primary neuron) | Activity (neuronal [4]) | Activity [5] |
| --- | --- | --- | --- | --- | --- | --- | --- | --- | --- |
| 11900 | 29700 | > 30000 | > 30000 | 620 | CN(C)c1ccc(C(=O)NCCCCNC(=O)CS)cc1 | – | – | – | – |
| 1430 | 3430 | 4640 | 19100 | 482 | CN(C)c1ccc(C(=O)NCCCCCCNC(=O)CS)cc1 | Active | Active | – | – |
| 8.5 | 11.1 | 113 | 4090 | 3.7 | O=C(CCCCCCC(=O)Nc1nc(-c2cccc([N+](=O)[O-])c2)cs1)NO | – | – | – | – |
| 36.9 | 42.1 | 205 | 2060 | 9 | N[C@@H](Cc1ccc(O)cc1)C(=O)Nc1ccccc1-c1ccc(NC(=O)CCCCCCC(=O)NO)cc1 | – | – | – | – |
| 130 | 178 | 492 | 1050 | 45.5 | CN(C)c1ccc(CNC(=O)NCCC(=O)NO)cc1 | – | – | – | – |
| 5260 | 8780 | > 30000 | 12300 | 216 | CN(C)c1ccc(C(=O)NCCCNC(=O)CS)cc1 | – | inactive | Dose-dependent effect | Non-toxic |
| 10800 | > 30000 | > 30000 | 13900 | 2010 | O=C(CS)NCCCCCCNC(=O)Nc1ccccc1 | – | inactive | Dose-dependent effect | Non-toxic |
| 209 | 176 | 647 | 1740 | 34.5 | CN(C)c1ccc(NC(=O)NCCCCCCC(=O)NO)cc1 | – | – | – | – |
| 152 | 173 | 1050 | 3410 | 102 | O=C(CCCCCNC(=O)NC12CC3CC(CC(C3)C1)C2)NO | – | – | – | – |

| Compound | IC50 (Histone deacetylase 1) [nM] | IC50 [1] [nM] | IC50 (Histone deacetylase 2) [nM] | IC50 (Histone deacetylase 8) [nM] | IC50 [2] [nM] | Activity (neuronal [3]) | Activity (Primary neuron) | Activity (neuronal [4]) | Activity [5] |
| --- | --- | --- | --- | --- | --- | --- | --- | --- | --- |
| CN(C)c1ccc(C(=O)NCCCCCNC(=O)CS)cc1 | 1080 | 1540 | – | 10200 | 114 | – | – | – | – |
| N[C@@H](Cc1c[nH]c2ccccc12)C(=O)Nc1ccccc1-c1ccc(NC(=O)CCCCCCC(=O)NO)cc1 | 26.7 | 28.3 | 167 | 1720 | 5.4 | – | – | – | – |
| O=C(CS)NCCCCCC(=O)Nc1cccc2cccnc12 | 3220 | 10700 | 7380 | 6120 | 95.3 | Active | Active | – | – |
